# Test results reported in ChEMBL document CHEMBL1122829, “Antimicrobial and cytotoxic properties of 9,10-dihydrophenanthrenes: structure-activity studies on juncusol” (J Med Chem, 1985).
# Activity calls are given as the source filed them. No cut-off for these calls is given here.
# What was measured:
# Candida albicans [1] = assay: In vitro antimicrobial activity against Candida albicans ATCC 10231, tested at 100-0.1 ug/mL; i=Inactive at highest concentration; format: functional, organism-based
# Summary of the method: (§1)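 Agar dilution/streak method; MIC (μg/mL) read as lowest concentration inhibiting growth. Each organism was streaked on agar plates holding serial dilutions of test agent over the range given in the line. "i" means no inhibition at the top concentration tested.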
# Klebsiella pneumoniae [2] = assay: In vitro antimicrobial activity against Klebsiella pneumoniae ATCC 10031,tested at 100-0.1 ug/mL; i=Inactive at highest concentration; format: functional, organism-based; summary of the method: as §1
# [3] = test system: Mycolicibacterium smegmatis; assay: In vitro antimicrobial activity against Mycobacterium smegmatis ATCC 607,tested at 100-0.1 ug/mL; i=Inactive at highest concentration; format: functional, organism-based; summary of the method: as §1
# Staphylococcus aureus [4] = assay: In vitro antimicrobial activity against, Staphylococcus aureus ATCC 13709,tested at 100-0.1 ug/mL; i=Inactive at highest concentration; format: functional, organism-based; summary of the method: as §1
# Candida albicans [5] = assay: In vitro antimicrobial activity against Candida albicans ATCC 10231, tested at 100-0.1 ug/mL; format: functional; summary of the method: as §1
# Homo sapiens = species: Homo sapiens; assay: In vitro cytotoxic activity against, human lymphoblastic leukemia cell culture (CCRF-CEM); format: functional
# Klebsiella pneumoniae [6] = assay: In vitro antimicrobial activity against Klebsiella pneumoniae ATCC 10031,tested at 100-0.1 ug/mL; format: functional; summary of the method: as §1
# L1210 [7] = assay: In vitro cytotoxic activity against,L-1210 mouse lymphocytic leukemia cell culture (ATCC CCL-219); format: functional, cell-based
# Summary of the method: (§2)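 L1210 (ATCC 219) cells: 1×10^4 cells per well seeded in DMEM with 5% bovine serum and grown 48 h at 37 °C under 5% CO2. Agent was added from a 10 mg/mL stock in 95% ethanol via 2× medium and incubated a further 48 h. The nonadherent cells were dispersed by pipetting, diluted in balanced salts solution and counted by hemocytometer or Coulter counter. IC50 is the dose giving 50% of control count.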
# Staphylococcus aureus [8] = assay: In vitro antimicrobial activity against, Staphylococcus aureus ATCC 13709,tested at 100-0.1 ug/mL; format: functional; summary of the method: as §1
# B16 [9] = assay: In vitro cytotoxic activity against,B-16 mouse melanoma (B-16); format: functional, cell-based
# Summary of the method: (§3)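 B16 cells: 1×10^4 cells per well seeded in DMEM with 5% bovine serum and grown 48 h at 37 °C under 5% CO2. Agent was added from a 10 mg/mL stock in 95% ethanol via 2× medium and incubated a further 48 h. Cells were detached with 0.01% trypsin/0.1% EDTA in PBS for 5 min at 37 °C and counted. IC50 is the dose giving 50% of control cell count, taken from count versus concentration plots.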
# [10] = test system: Mycolicibacterium smegmatis; assay: In vitro antimicrobial activity against Mycobacterium smegmatis ATCC 607,tested at 100-0.1 ug/mL; format: functional; summary of the method: as §1
# B16 [11] = assay: In vitro cytotoxic activity against B-16 mouse melanoma (B-16); format: functional, cell-based; summary of the method: as §3
# Candida albicans [12] = assay: In vitro antimicrobial activity against Candida albicans ATCC 10231 tested at 25-0.1 ug/mL; i=Inactive at highest concentration; format: functional, organism-based; summary of the method: as §1
# Klebsiella pneumoniae [13] = assay: In vitro antimicrobial activity against Klebsiella pneumoniae ATCC 10031 tested at 25-0.1 ug/mL; i=Inactive at highest concentration; format: functional, organism-based; summary of the method: as §1
# L1210 [14] = assay: In vitro cytotoxic activity against L-1210 mouse lymphocytic leukemia cell culture (ATCC CCL-219); format: functional, cell-based; summary of the method: as §2
# [15] = test system: Mycolicibacterium smegmatis; assay: In vitro antimicrobial activity against Mycobacterium smegmatis ATCC 607 tested at 25-0.1 ug/mL; format: functional; summary of the method: as §1
# Staphylococcus aureus [16] = assay: In vitro antimicrobial activity against, Staphylococcus aureus ATCC 13709 tested at 25-0.1 ug/mL; format: functional
# Summary of the method: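 Agar-dilution/streak assay giving the MIC in μg/mL, run against S. aureus ATCC 13709 within a seven-organism panel.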
# Klebsiella pneumoniae [17] = assay: In vitro antimicrobial activity against,Klebsiella pneumoniae ATCC 10031 tested at 100-0.1 ug/mL; i=Inactive at highest concentration; format: functional, organism-based; summary of the method: as §1
# [18] = test system: Mycolicibacterium smegmatis; assay: In vitro antimicrobial activity against Mycobacterium smegmatis ATCC 607 tested at 100-0.1 ug/mL; i=Inactive at highest concentration; format: functional, organism-based; summary of the method: as §1
# Staphylococcus aureus [19] = assay: In vitro antimicrobial activity against, Staphylococcus aureus ATCC 13709 tested at 100-0.1 ug/mL; i=Inactive at highest concentration; format: functional, organism-based; summary of the method: as §1
# Candida albicans [20] = assay: In vitro antimicrobial activity against Candida albicans ATCC 10231, tested at 50-0.1 ug/mL; i=Inactive at highest concentration; format: functional, organism-based; summary of the method: as §1
# Klebsiella pneumoniae [21] = assay: In vitro antimicrobial activity against Klebsiella pneumoniae ATCC 10031,tested at 50-0.1 ug/mL; i=Inactive at highest concentration; format: functional, organism-based; summary of the method: as §1
# [22] = test system: Mycolicibacterium smegmatis; assay: In vitro antimicrobial activity against Mycobacterium smegmatis ATCC 607,tested at 50-0.1 ug/mL; format: functional; summary of the method: as §1
# Staphylococcus aureus [23] = assay: In vitro antimicrobial activity against, Staphylococcus aureus ATCC 13709,tested at 50-0.1 ug/mL; format: functional; summary of the method: as §1
# Klebsiella pneumoniae [24] = assay: In vitro antimicrobial activity against Klebsiella pneumoniae ATCC 10031,tested at 100-0.1 ug/mL; Inactive at highest concentration; format: functional, organism-based; summary of the method: as §1
# Staphylococcus aureus [25] = assay: In vitro antimicrobial activity against, Staphylococcus aureus ATCC 13709,tested at 50-0.1 ug/mL;; format: functional; summary of the method: as §1
# Candida albicans [26] = assay: In vitro antimicrobial activity against Candida albicans ATCC 10231, tested at 25-0.1 ug/mL; i=Inactive at highest concentration; format: functional, organism-based; summary of the method: as §1
# Klebsiella pneumoniae [27] = assay: In vitro antimicrobial activity against Klebsiella pneumoniae ATCC 10031,tested at 25-0.1 ug/mL; i=Inactive at highest concentration; format: functional, organism-based; summary of the method: as §1
# [28] = test system: Mycolicibacterium smegmatis; assay: In vitro antimicrobial activity against Mycobacterium smegmatis ATCC 607,tested at 25-0.1 ug/mL; format: functional; summary of the method: as §1
# Staphylococcus aureus [29] = assay: In vitro antimicrobial activity against, Staphylococcus aureus ATCC 13709,tested at 25-0.1 ug/mL; format: functional; summary of the method: as §1
# Staphylococcus aureus [30] = assay: In vitro antimicrobial activity against Staphylococcus aureus ATCC 13709,tested at 100-0.1 ug/mL; format: functional; summary of the method: as §1
structure (smiles),measurement,setting,value
COc1cc2c(cc1C)-c1ccc(OC)c(C)c1CC2,MIC,Candida albicans [1],inactive
same,MIC,Klebsiella pneumoniae [2],inactive
same,MIC,[3],inactive
same,MIC,Staphylococcus aureus [4],inactive
COc1cc2c(cc1C[N+](C)(C)CSc1ccccc1)-c1ccccc1CC2.[Br-],MIC,Candida albicans [5],12.5 µg/mL
same,IC50,Homo sapiens,1.4 µg/mL
same,MIC,Klebsiella pneumoniae [6],25 µg/mL
same,IC50,L1210 [7],3.7 µg/mL
same,MIC,Staphylococcus aureus [8],1.56 µg/mL
same,IC50,B16 [9],0.5 µg/mL
same,MIC,[10],1.56 µg/mL
Cc1cc2c(cc1O)CCc1c-2ccc(O)c1C,MIC,Candida albicans [5],50 µg/mL
same,IC50,Homo sapiens,9.3 µg/mL
same,MIC,Klebsiella pneumoniae [6],50 µg/mL
same,IC50,L1210 [7],10.2 µg/mL
same,MIC,Staphylococcus aureus [8],12.5 µg/mL
same,IC50,B16 [9],17.5 µg/mL
same,MIC,[10],6.25 µg/mL
C=Cc1c(C)c(O)cc2c1-c1ccc(O)c(C)c1CC2,IC50,B16 [11],12.5 µg/mL
same,MIC,Candida albicans [12],inactive
same,MIC,Klebsiella pneumoniae [13],inactive
same,IC50,L1210 [14],13.8 µg/mL
same,MIC,[15],12.5 µg/mL
same,MIC,Staphylococcus aureus [16],25 µg/mL
COc1cc2c(cc1C[N+](C)(C)CSc1ccccc1)-c1ccc(OC)c(C)c1CC2.[Br-],MIC,Candida albicans [5],3.12 µg/mL
same,IC50,Homo sapiens,0.9 µg/mL
same,MIC,Klebsiella pneumoniae [6],12.5 µg/mL
same,IC50,L1210 [7],1.3 µg/mL
same,MIC,Staphylococcus aureus [8],1.56 µg/mL
same,IC50,B16 [9],0.3 µg/mL
same,MIC,[10],1.56 µg/mL
C=Cc1c(C)c(OC)cc2c1-c1ccc(OC)c(C)c1CC2,MIC,Candida albicans [1],inactive
same,MIC,Klebsiella pneumoniae [17],inactive
same,MIC,[18],inactive
same,MIC,Staphylococcus aureus [19],inactive
CCc1cc2c(cc1OC)-c1ccccc1CC2,MIC,Candida albicans [20],inactive
same,MIC,Klebsiella pneumoniae [21],inactive
same,MIC,[22],3.12 µg/mL
same,MIC,Staphylococcus aureus [23],25 µg/mL
Cc1cc2c(cc1O)CCc1ccccc1-2,MIC,Candida albicans [5],6.25 µg/mL
same,MIC,Klebsiella pneumoniae [24],inactive
same,IC50,L1210 [7],24.5 µg/mL
same,MIC,Staphylococcus aureus [8],25 µg/mL
same,IC50,B16 [9],27.5 µg/mL
same,MIC,[10],3.12 µg/mL
COC(=O)c1cc2c(cc1OC)CCc1ccccc1-2,MIC,Candida albicans [20],inactive
same,MIC,Klebsiella pneumoniae [21],inactive
same,MIC,[22],25 µg/mL
same,MIC,Staphylococcus aureus [25],50 µg/mL
COc1cc2c(cc1C[N+](C)(C)CSc1ccccc1)CCc1ccccc1-2.[Br-],MIC,Candida albicans [26],inactive
same,MIC,Klebsiella pneumoniae [27],inactive
same,MIC,[28],3.12 µg/mL
same,MIC,Staphylococcus aureus [29],6.25 µg/mL
COc1ccccc1C[N+](C)(C)CSc1ccccc1.[Br-],MIC,Candida albicans [5],100 µg/mL
same,MIC,Klebsiella pneumoniae [2],inactive
same,MIC,Staphylococcus aureus [30],50 µg/mL
same,MIC,[10],50 µg/mL
COc1cc2c(cc1C)-c1ccccc1CC2,MIC,Candida albicans [5],100 µg/mL
same,MIC,Klebsiella pneumoniae [2],inactive
same,MIC,Staphylococcus aureus [4],inactive
same,MIC,[10],25 µg/mL
CC[N+](CC)(CC)Cc1cc2c(cc1OC)CCc1ccccc1-2.[Br-],MIC,Candida albicans [20],inactive
same,MIC,Klebsiella pneumoniae [21],inactive
same,MIC,[22],25 µg/mL
same,MIC,Staphylococcus aureus [23],25 µg/mL
